Bioassay records from PubChem BioAssay.
Only a sample is shown.
Apaf1 activ = activators of human Apaf-1 apoptosome, primary screen, biochemical, DEVD-Rh110 fluorescence, uHTS; actives 0.31% (n = 330,000); activity change, negative = activation, % at 20 µM; Apaf-1 apoptosome caspase-3 activation; active compounds read low;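 active = activity change at or below -40% at 20 µM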
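Assay system – biochemical Apaf-1 apoptosome reconstitution · Medium – 20 mM HEPES buffer, pH 7.5, containing CHAPS and BSA · Incubation – 30 min preincubation, 50 min reaction, room temperature · Measured by – Caspase-3-released Rh110 fluorescence, 540 nm emission, 480 nm excitation · Read-out – Caspase-3 cleavage activity downstream of Apaf-1 activation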
Rh110 act interf = Rh110 fluorescence interference by putative Apaf-1 activators, confirmation, artefact control for Apaf-1 activator project, biochemical, 20 µM | 980 tested, under 10 active | quenched caspase reaction, Ex480/Em540 | fluorescence interference (activity change), % at 20 µM, hits read low | AID 504616, 2011 | shares compounds with Apaf1 activ;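 active = mean activity change at or below -40% when tested at 20 µM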
Apaf-1 act conf2 = Apaf-1 activators, single-dose retest, confirmation, biochemical, fluorescence, DEVD-Rh110, 20 µM; AID 504617, 2011; reconstituted apoptosome caspase-3 activity; active compounds read low; actives 5% (n = 980); activity change, negative = activation, % at 20 µM; shares compounds with Apaf1 activ;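 active = mean activity change at or below -40%, meaning activation of 40% or more, at 20 µM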
Of the large screens only hits and unclear results are named; the others gave an inactive call (follow-up assays come after a bar, where shown).

CCOc1ccc(S(=O)(=O)N2CCCCC2)cc1NC(=O)C1=COCCO1	Apaf1 activ -131 | Rh110 act interf inactive | Apaf-1 act conf2 inactive
CCOC(=O)C1=C(CN2CCN(c3ccc(F)cc3)CC2)NC(=O)NC1c1cccs1 (stereo not drawn)	none
Cn1c2c(c(=O)n(C)c1=O)CN(CCCN1CCOCC1)CN2	Apaf1 activ -59 | Rh110 act interf inactive | Apaf-1 act conf2 inactive
Cc1[nH]n(-c2ccccc2)c(=O)c1C(C[N+](=O)[O-])c1ccc(F)cc1 (stereo not drawn)	none
CC(=O)[C@@H]1[C@@H]2C(=O)N(Cc3ccccc3)C(=O)[C@@H]2C2c3ccccc3C=CN21 (stereo partly drawn)	none
COc1cc2c(cc1OC)CN(Cc1cc(=O)oc3cc(C)c(Cl)cc13)CC2	Apaf1 activ -43 | Rh110 act interf inactive | Apaf-1 act conf2 inactive
CCOC(=O)CNc1ccc2c(c1)OCO2	none
CSc1ccccc1NC(=O)c1cc(-c2ccc3c(c2)OCO3)on1	Apaf1 activ -196.6 | Rh110 act interf inactive | Apaf-1 act conf2 inactive
Cc1ccc(NC(=O)N(CCC#N)Cc2ccccc2)cc1	Apaf1 activ -471 | Rh110 act interf inactive | Apaf-1 act conf2 inactive
CCC(=O)N(CC)C1=C(O)c2ccccc2C(=O)C1=O	none
N#CC1=C2SCN(Cc3ccccc3)CN2C(=O)CC1c1cccs1 (stereo not drawn)	none
COc1ccc2c(c1)Cc1sc(NC(=O)c3ccco3)nc1-2	none
CC1(OC(=O)c2cccs2)C(=O)C=C2C=C3CCCN3C=C2C1=O (stereo not drawn)	none
COC(=O)c1ccc(C(=O)OC)c(NC(=O)CN2CCN(c3ccccc3)CC2)c1	Apaf1 activ -191 | Rh110 act interf inactive | Apaf-1 act conf2 inactive
C=CCn1c(N)c(C(=O)Nc2cccc(C)c2)c2nc3ccccc3nc21	none
CCOC(=O)c1ccc(NC2=CC(=O)C(=O)c3ccccc32)cc1	none
CC1CCN(C2=C(NS(=O)(=O)c3ccc(Cl)cc3)C(=O)c3ccccc3C2=O)CC1	none
CCCC[n+]1ccn(C2=C([O-])c3ccccc3C(=O)/C2=N\S(=O)(=O)c2ccc(Cl)cc2)c1	none
Clc1ccc(-c2cn3nc4c(nc3n2)CCCC4)cc1	none
CCN1C(=NCCc2ccc(Br)cc2)N[C@@H](c2ccccc2)[C@H](C(=O)OC)[C@H]1C	none
N=c1n(CC(=O)c2ccc(Br)s2)c2ccccc2n1Cc1ccccc1	none
CSCCC(NC(=O)c1ccco1)C(=O)N1CCCC(C(F)(F)F)C1 (stereo not drawn)	Apaf1 activ -394 | Rh110 act interf inactive | Apaf-1 act conf2 inactive
C=CCn1c(SCC(=O)Nc2sccc2C(N)=O)nc2sc(CC)cc2c1=O	none
CCc1ccc(Nc2n[n+](-c3ccccc3)c(-c3c(Cl)cccc3Cl)s2)cc1	none
Cc1cnc(C(=O)NC2CC(C)(C)Cc3c2cnn3-c2ccccc2)cn1 (stereo not drawn)	Apaf1 activ -85 | Rh110 act interf inactive | Apaf-1 act conf2 inactive
O=C1C(c2ccccc2)=[N+]([O-])c2ccccc21	none
CCOC(=O)c1nn(-c2ccccc2)c(=O)c2c(N)scc12	none
Cc1ccc(NC(=S)Nc2cccc3cnccc23)cc1C	none
COc1ccc(NC(=S)Nc2ccc3nsnc3c2)cc1	none
CN(Cc1ccccc1)C(=O)CN1C(=O)NC(C)(c2ccc(C(C)(C)C)cc2)C1=O (stereo not drawn)	none
COc1ccccc1C1/C(=C(\O)c2ccc3c(c2)OCCO3)C(=O)C(=O)N1CCCn1ccnc1 (stereo not drawn)	none
N#Cc1c(N2CCCC(O)C2)nc(N)c2c(N)nc3c(c12)CC(=O)N3C12CC3CC(CC(C3)C1)C2 (stereo not drawn)	none
CCC(=Nc1ccc(N)cc1)C1=C(O)C(C(=O)OC)C(C)(C)CC1=O (stereo not drawn)	none
CCOC(=O)c1nn(-c2ccccc2)c(=O)cc1OCC(=O)Nc1cc(C)ccc1OC	Apaf1 activ -57 | Rh110 act interf inactive | Apaf-1 act conf2 inactive
CC(C)c1nccn1S(=O)(=O)c1cc(Cl)ccc1Cl	Apaf1 activ -41 | Rh110 act interf inactive | Apaf-1 act conf2 inactive
Cc1noc(/C=C/c2cccs2)c1S(=O)(=O)N1CCC(C(=O)NCCCN2CCC(C)CC2)CC1	none
O=C(NCc1nc2ccccc2[nH]1)C1=C[C@H](c2ccccc2)C[C@H](OCc2ccc(CO)cc2)O1	Apaf1 activ -127.3 | Rh110 act interf inactive | Apaf-1 act conf2 inactive
CSc1ccc(/C=N/NC(=O)CNc2cccc3ccccc23)cc1	none
S=c1nc[nH]c2nc[nH]c12	none
O=C(c1ccc2nc(-c3ccco3)c(-c3ccco3)nc2c1)N1CCN(c2ncccn2)CC1	none
Cn1c(=O)c2c(nc(CN3CCc4ccccc4C3)n2Cc2cccc(Cl)c2)n(C)c1=O	none
COc1cc(-c2c(C#N)c(=O)[nH]c3c2c(C)nn3-c2ccccc2)ccc1O	none
COc1ccc(CN2CC(C(=O)NCc3cccc(OC)c3)CC2=O)cc1 (stereo not drawn)	none
Cc1nn(-c2ccccc2)c(N2CCCC2)c1/C=C1\N=C(c2ccc(OC(C)C)cc2)OC1=O	none
CC(Cc1cccc(C(F)(F)F)c1)NCCOC(=O)c1ccccc1 (stereo not drawn)	none
CC(C)CNC(=O)c1c(F)c(F)c(F)c(F)c1F	Apaf1 activ -54 | Rh110 act interf inactive | Apaf-1 act conf2 inactive
Oc1ccc(C[C@H]2CNCCN2CCCCC2CCCCC2)cc1	none
CC(=O)[C@@]1(O)CCC2C3C=CC4=CC(=O)CC[C@]4(C)C3CC[C@@]21C (stereo partly drawn)	Apaf1 activ -287 | Rh110 act interf inactive | Apaf-1 act conf2 inactive
CN1CCN(CCOc2cccc(Cl)c2)CC1	Apaf1 activ -50 | Rh110 act interf inactive | Apaf-1 act conf2 inactive
CN(C)CCCNc1cc(O)c2ncccc2c1	none
Cc1noc(C)c1COc1ccccc1C(=O)N1CCN(c2cccc(Cl)c2)CC1	none
CC1(c2ccccc2)NC(=O)N(NC(=O)CSc2n[nH]c(N)n2)C1=O (stereo not drawn)	Apaf1 activ -279 | Rh110 act interf inactive | Apaf-1 act conf2 inactive
Cc1cc(C)c(S(=O)(=O)NCc2ccc3c(c2)cc(C)n3C)c(C)c1	none
CN1CCN(CCc2nc3cc(NC(=O)COc4ccccc4)ccc3n2C)CC1	none
CN1CCN(c2cc(N3CCN(C(=O)c4ccco4)CC3)c3c4c(onc24)-c2ccccc2C3=O)CC1	none
